The results in this text go back to ChEMBL document CHEMBL4613294, “Inhibition of Nonessential Bacterial Targets: Discovery of a Novel Serine O-Acetyltransferase Inhibitor” (ACS Med Chem Lett, 2020).

One data set deals with Staphylococcus aureus. The experiment in a line: Antibacterial activity against methicillin-resistant Staphylococcus aureus ATCC 33591 after 12 hrs by resazurin dye based assay. To be noted: ATCC 33591, 12 h. It counts as functional. (Alamar Blue is a resazurin reagent that responds to reducing activity.)
The subject of data set [1] is Escherichia coli. The experiment in a line: Antibacterial activity against Escherichia coli ATCC 25922 incubated in MHB medium for 16 to 24 hrs by CLSI-based broth microdilution assay. The class given is functional. Background: Broth dilution looks for growth in wells or tubes with falling amounts of substance.
Data set [2] concerns Escherichia coli. The experiment in a line: Antibacterial activity against Escherichia coli ATCC 25922 incubated in LB 20% minimal medium lacking cysteine for 16 to 24 hrs by CLSI-based broth microdilution assay. The class given is functional.
Data set [3] has as its system Salmonella enterica subsp. enterica serovar Typhimurium. Description: Inhibition of Salmonella typhimurium Serine acetyltransferase expressed in Escherichia coli Tuner(TM) BL21(DE3) cells at 100 uM using acetylCo-A and L-serine as substrate measured every 27 secs for 5 mins by DNTB reagent-based UV-Visible spectrophotometric method relative to control. A digest of the protocol:
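Recombinant StSAT activity followed indirectly with Ellman's reagent: CoASH released from acetyl-CoA plus L-Ser gives TNB, read by absorbance at pH above 7 (ε 14 000 M–1 cm–1) in 96-well format. Compounds at 100 μM, kinetic reads at 27 s intervals, % inhibition taken at 180 s endpoint. Hits at ≥40% retested at 100 μM.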

Data set [4] is described as follows: Inhibition of Salmonella typhimurium Serine acetyltransferase expressed in Escherichia coli Tuner(TM) BL21(DE3) cells using acetylCo-A and L-serine as substrate measured every 27 secs for 5 mins by DNTB reagent-based UV-Visible spectrophotometric method. Also noted: species or system Salmonella enterica subsp. enterica serovar Typhimurium.
Data set [5] relates to Salmonella enterica subsp. enterica serovar Typhimurium. Description: Inhibition of Salmonella typhimurium Serine acetyltransferase expressed in Escherichia coli Tuner(TM) BL21(DE3) cells at 50 to 200 uM using acetylCo-A and L-serine as substrate measured every 27 secs for 5 mins by DNTB reagent-based UV-Visible spectrophotometric method.
Data set [6] is described as follows: Solubility of compound at 200 uM. It counts as physicochemical.

As a reminder, the MIC is the smallest concentration in the dilution series that meets the test's criterion for growth inhibition. What is called inhibition is the drop in the measured response relative to a control, in per cent. Usually IC50 stands for the concentration at which inhibition is half-maximal.

Each structure is given as a SMILES string. ≈ marks a conversion by molar mass, not a printed value. Calls of active or inactive are those of the source. Bounds are passed on as bounds.

In the data set on Staphylococcus aureus, `CC1(C)CCC[C@]2(C)C1CC[C@]1(O)[C@H](O)C3=C(CO)C(=O)OC3=C[C@H]12` (some centres not stated) came in with an MIC of 25 µg/mL (≈ 71.7 µM).

Take `Cc1snnc1C(=O)Nc1ncc([N+](=O)[O-])s1`: the MIC in the data set on Escherichia coli [1] and against Escherichia coli [2] was more than 128 µg/mL each time. Further, the inhibition in data set [3] turned out to be 72%. Further, in data set [4], the IC50 stood at 47.8 µM.

For the compound `COc1cc(NC(=O)c2cc(-c3ccc(OC)c(S(N)(=O)=O)c3)[nH]n2)cc(OC)c1`, the MIC in the data set on Escherichia coli [1] and against Escherichia coli [2] was more than 128 µg/mL throughout. The inhibition entry in data set [5] was “Active”. Moreover, the solubility result in data set [6] was “Insoluble”. Also, the inhibition in data set [3] worked out at 52%.

With `CC1=C2[C@@H](OC1=O)C(=O)[C@@H]1[C@@](O)(CCC3C(C)(C)CCC[C@]31C)[C@H]2O` (some centres not stated), it took 12.5 µg/mL (≈ 35.9 µM) to inhibit growth against Staphylococcus aureus (MIC).

As for `O=C(Nc1ncc([N+](=O)[O-])s1)c1csnn1`, the MIC against Escherichia coli [1] was more than 128 µg/mL; with Escherichia coli [2] it was 64 µg/mL (≈ 249 µM). For the same compound, the inhibition in data set [3] amounted to 68%. The compound also gave an IC50 in data set [4] of 48.6 µM.

Regarding `COc1cccc(NC(=O)c2cc(-c3ccc(OC)c(S(N)(=O)=O)c3)[nH]n2)c1`, the MIC against Escherichia coli [1] and against Escherichia coli [2] was more than 128 µg/mL each time. In data set [3], this compound gave an inhibition of 75%. This compound also returned a half-maximal inhibitory concentration (IC50) in data set [4] of 13.6 µM.

On to `C=CCSc1nc2c(c(=O)[nH]1)C(c1ccc(OCC(N)=O)cc1)CC(=O)N2` (configuration not stated), for which the MIC against Escherichia coli [1] and in the data set on Escherichia coli [2] was more than 128 µg/mL in each case. Also, the inhibition in data set [3] was 57%. This compound also came in with a concentration for half-maximal inhibition (IC50) in data set [4] of 84.1 µM.

Turning to `COc1ccc(-c2cc(C(=O)NCc3ccccc3)n[nH]2)cc1S(N)(=O)=O`, the MIC in the data set with Escherichia coli [1] and against Escherichia coli [2] was more than 128 µg/mL each time. Further, the inhibition in data set [3] worked out at 79%. The compound further yielded an IC50 in data set [4] of 52.8 µM.
